In PubChem BioAssay AID504382 (The Scripps Research Institute Molecular Screening Center, 2011):
Among all 2,500 compounds or so, about 460 (18%) were called active. These entries were drawn from the full list. A number with no mark means an inactive call.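 How the source made its calls: active means mean activation above a cutoff of low control average plus 3 SD from the earlier screen (cut at about 12% in these data); inactive means the rest.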

Experiment: compound fluorescence interference without thin filaments, confirmation, artefact control for cardiac RTF calcium sensitizer project, biochemical (AID 504382)
Details: IANBD fluorescence interference counterscreen, buffer, EC20 Ca2+; at 7.2 µM; hits give high values; scaled: EC20 calcium 0, EC100 calcium 100
Method in brief: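 Doses – one dose of 7.2 µM, 0.7% DMSO · Buffer or medium – MOPS/KCl/MgCl2/EGTA/NTA/DTT buffer, pH 7.2 · Probe or stimulus – Ca2+ fixed at EC20, 0.472 mM · Measured by – fluorescence intensity, excitation 480 nm, emission 540 nm · Read-out – fluorescence interference versus control range · Timing – 15 min compound exposure at 25 °C · Replication – triplicate wells per compound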

Row | SMILES | fluorescence artifact activation
1 | COc1ccc(/C=C/C=C2\N=C(SC)SC2=O)cc1 | -0.02%
2 | Cc1cn(COC/C=C/c2ccccc2)c(=O)[nH]c1=O | 25.6% (active)
3 | O=C(CSc1ccc(-c2cccs2)nn1)N1CCCCC1 | 0.91%
4 | O=C(c1cc(-c2cccs2)nn1-c1ccccc1)N1CCN(S(=O)(=O)c2ccccc2)CC1 | 2.28%
5 | CCN(CC)c1ccc2cc(C=O)c(=O)oc2c1 | 5.57%
6 | CCCCC(=O)Nc1ccc(C(=O)Nc2ccc(OC)cc2[N+](=O)[O-])cc1 | 2.86%
7 | Cc1ccccc1S(=O)(=O)Cc1ccc(C(=O)NCCN(C)Cc2ccccc2)o1 | 11%
8 | CCN(CC)c1ccc2cc(NC(=O)CCC(=O)O)c(=O)oc2c1 | 0.3%
9 | COc1cccc2c1C(=O)c1c(O)c3c(c(O)c1C2=O)CC(O)(C(C)=NNC(=O)c1ccc(Cl)c(Cl)c1)CC3OC1CC(N)C(O)C(C)O1 (stereo not drawn) | 0.12%
10 | Cc1ccc2[nH]c(C)c(/C=C/c3cc[n+](C)cc3)c2c1 | 54.8% (active)
11 | N#C/C(=C\c1coc2ccc(O)cc2c1=O)C(=O)Nc1nc2ccccc2s1 | 1.92%
12 | CC1CN(CCCCOc2ccc3ccccc3c2)CC(C)O1 (stereo not drawn) | 0.12%
13 | CCCCn1c(=O)[nH]c2nc3cc(N)ccc3nc2c1=O | 0.06%
14 | CCN1CC=C2C(C1)C(c1ccc(Cl)s1)C(C#N)=C(N)C2(C#N)C#N (stereo not drawn) | 2.16%
15 | CSCCC(NC(=O)c1ccc(Cl)cc1)C(=O)OCC(=O)c1ccc[nH]1 (stereo not drawn) | 0.05%
16 | Cc1ccc(C)c(N2CCN(C(=O)CN3C(=S)NC(C)(C)CC3C)CC2)c1 (stereo not drawn) | 8.59%
17 | COc1cccc(OC)c1C(=O)NNC(=O)c1ccccc1-n1cccc1 | -0.01%
18 | COc1ccc(N(C)S(=O)(=O)c2ccc(Cl)c(C(=O)NCCc3ccc(Cl)cc3)c2)cc1 | 35.3% (active)
19 | CN(C)c1ccc(/C=C/c2cc[n+](C)c3ccccc23)cc1 | 0.06%
20 | Cn1cccc1/C=C1\CCC/C(=C\c2cccn2C)C1=O | 0.94%
21 | CC(=O)N(C(C)=O)N1C(=O)c2cccc3c(N4CCOCC4)ccc(c23)C1=O | 0.01%
22 | CCOc1cc(C2C3=C(CCCC3=O)N(C)C3=C2C(=O)CCC3)cc(Cl)c1O | -0.02%

Row | SMILES | fluorescence artifact activation
23 | CN1CCN(CCOc2ccc(Cc3ccccc3)cc2)CC1 | 0.23%
24 | CC(C)(C)OC(=O)NCCCC[C@@H](C(=O)N1CCN(C(=O)OC(C)(C)C)CC1)n1cc(CCC(=O)O)nn1 | 0.16%
25 | COc1ccc(/C=N/NC(=O)c2cccnc2)cc1CN1CCOCC1 | 6.25%
26 | Oc1ccc2nnc3c(Br)cnn3c2c1 | 0.07%
27 | CCCNC(=O)Cn1c(=O)/c(=C/c2ccc(-c3ccc([N+](=O)[O-])cc3)o2)s/c1=C\C(=O)C(C)(C)C | 10.3%
28 | COc1cc(/C=C(\C#N)C(=O)c2c[nH]c3ccccc23)cc(OC)c1O | 0.14%
29 | O=C(O)CCCN1C(=O)/C(=C/c2cn(-c3ccccc3)nc2-c2cccs2)SC1=S | 54.1% (active)
30 | O=C(COC(=O)C1CCC1)NCc1ccccc1 | 82.9% (active)
31 | O=C(CSc1nc2cc(Cl)ccc2s1)c1cc2ccccc2o1 | 39.2% (active)
32 | N#C/C(=C/c1ccc(-c2ccccc2)o1)c1nc(-c2cccs2)cs1 | 19.2% (active)
33 | CCOC(=O)COc1c(Cl)cc(C2NC(=S)NC(c3ccccc3)=C2C(C)=O)cc1OC (stereo not drawn) | 6.87%
34 | N=C1/C(=C\c2coc3ccc(O)cc3c2=O)C(=O)N=C2SC=CN12 | -0.02%
35 | Cc1cc(/C=C2\SC(=S)N(C)C2=O)c(C)n1-c1ccccc1O | 3.34%
36 | Cn1nnc(NC(=S)NC(=O)/C=C/c2ccco2)n1 | 0.78%
37 | CCOc1cccc2c1OC1(C)CC2NC(=O)N1c1cccc(C(=O)NCc2ccccn2)c1 (stereo not drawn) | 0.6%
38 | O=C(COc1ccc(Cl)cc1[N+](=O)[O-])N1CCCCC1 | 18.1% (active)
39 | Cn1cccc1Cc1nnc(SCC(=O)Nc2ccc(F)cc2F)n1-c1ccc(F)cc1 | 1.86%
40 | C=CCN1C=CC(=CC=C(C#N)C#N)C=C1 | 251% (active)
41 | Cc1ccc(CSc2nnc(SCC(=O)N/N=C/c3ccccc3OCC(=O)O)s2)cc1 | 4.19%
42 | O=c1[nH]c2ccccc2nc1/C=C/c1ccc(F)cc1 | 0.04%
43 | COc1ccc(C(Nc2ccc(S(=O)(=O)NCC3CCCO3)cc2)C(=O)NC(C)(C)C)cc1OC (stereo not drawn) | 0.01%
44 | COc1ccc(NC(=O)CSc2nncc3ccccc23)cc1 | 0.15%

Row | SMILES | fluorescence artifact activation
45 | CN(C)S(=O)(=O)c1ccc(C(=O)Oc2cc(=O)[nH]c3ccccc23)cc1 | 0.2%
46 | C=CCOc1ccc(CNc2ccc3[nH]c(=O)[nH]c3c2)cc1OCC | 5.69%
47 | O=C(NCC1CCCO1)c1c(O)nc2sccn2c1=O (stereo not drawn) | 1.06%
48 | CCn1cc(C(=O)NCCC(=O)NCCO)c(=O)c2cc3c(cc21)OCO3 | 9.79%
49 | CCc1ccc2c(c1)C(NC(C)=O)C(=O)N2CC (stereo not drawn) | -0.03%
50 | CCCS(=O)(=O)N1CCC(C(=O)NCCCN2CCC(Cc3ccccc3)CC2)CC1 | 0.05%
51 | CC(C)CC1C(C#N)=C(N)SC(N)=C1C#N | 0.12%
52 | Cc1ccc(CNC(=O)CC(C)S(=O)(=O)c2ccc3c(c2)NC(=O)CS3)o1 (stereo not drawn) | 45.8% (active)
53 | C(=N\Nc1nnnn1-c1ccccc1)/c1ccncc1 | 0.02%
54 | CC1(C)CC2CC(C)(CN2C(=S)Nc2ccccc2F)C1 (stereo not drawn) | 0.69%
55 | CCCNS(=O)(=O)c1ccc2c(c1)n(C)c(=O)n2C | 1.63%
56 | CC(=O)Nc1cccc(C(=O)/C=C/c2ccc(N(C)C)cc2)c1 | 6.61%
57 | O=C(Nc1ccccc1C(=O)N/N=C/c1ccco1)c1ccc(F)cc1 | 1.44%
58 | Cc1cc2nc(C3CCCN(C(=O)NCc4ccccc4)C3)[nH]c2cc1C (stereo not drawn) | 8.15%
59 | O=C(O)c1ccc(NC(=S)NC(=O)c2ccc(-c3ccccc3)cc2)cc1 | 9.94%
60 | N#CC1CC(c2ccc([N+](=O)[O-])cc2)=NN1c1ccc([N+](=O)[O-])cc1 (stereo not drawn) | 0.52%
61 | COCCCN(C(=O)c1cccnc1SC)c1c(N)n(Cc2ccccc2)c(=O)[nH]c1=O | 15.1% (active)
62 | CCOC(=O)C1(Cc2cccc(OC)c2)CCN(Cc2ccon2)CC1 | 1.14%
63 | O=C1/C(=C\c2cc(Cl)c(O)c(Cl)c2)SC(=S)N1Cc1ccccc1 | -0.11%
64 | CN(C)CCN(C)Cc1c2ccccc2c(CN(C)CCN(C)C)c2ccccc12 | 8.32%
65 | CCC12CN3CCN(CC(C3)/C1=N\NC(=O)Nc1ccccc1)C2 | -0.04%
66 | O=C(c1ccccc1)[C@@H]1[C@@H]2C(=O)N(c3ccc(F)cc3)C(=O)[C@@H]2C2CCCN21 (stereo partly drawn) | 1.82%

Row | SMILES | fluorescence artifact activation
67 | Nc1c(C(=O)Nc2ccccc2F)sc2nc(Cc3ccccc3)cc(C(F)(F)F)c12 | 0.07%
68 | O=C1C(=Cc2ccco2)CCCC1=Cc1ccco1 | 6.25%
69 | CC1CN/C(=C\C(=O)c2ccc(Br)cc2)C(=O)N1 (stereo not drawn) | -0.09%
70 | COc1cccc(OCCCn2cc(/C=C3/C(=N)N4C=C(C)SC4=NC3=O)c3ccccc32)c1 | 0.05%
71 | CN(C)c1ccc(/C=C2\Oc3ccc(C#Cc4cccc(N)c4)cc3C2=O)cc1 | 0.09%
72 | Cn1nc([N+](=O)[O-])c(C(C#N)c2ccccn2)c(Cl)c1=O (stereo not drawn) | -0.03%
73 | Cc1ccc(C(=O)N(C)CC(=O)Nc2cccc(F)c2)cc1S(=O)(=O)N1CCCCC1 | 0.72%
74 | N#C/C(=C\c1ccc(N2CCOCC2)o1)C(=O)NCCc1ccccc1 | 20.6% (active)
75 | CCN(CC)c1ccc(C=Nc2cc(C)ccc2C)c(O)c1 | 1.34%
76 | O=c1cc2oc3cc(O)c(O)cc3c(-c3ccccc3O)c-2cc1O | 0.4%
77 | CC(C)Oc1ccc(/C(O)=C2/C(=O)C(=O)N(CCN3CCNCC3)C2c2cccc([N+](=O)[O-])c2)cc1 (stereo not drawn) | 1.8%
78 | CCOc1ccc(-c2ncncc2-c2ccccc2OC)c(O)c1 | 0.08%
79 | C#Cc1ccc([C@@H]2C=C(C(=O)OCC=C)O[C@H](OCCCCO)C2)cc1 | 0.21%
80 | CCN1/C(=C/c2ccc3cc(C)cc(C)c3[n+]2CC)Sc2cc(C)ccc21 | 0.44%
81 | O=C(O)CSc1ncnc2scc(-c3ccc(Br)cc3)c12 | 0.71%
82 | CCn1c(NC(=O)Nc2cccc(C)c2C)cc2sccc21 | 0.08%
83 | C/C(=N/NC(=O)Nc1ccccc1)c1ccc(C)cc1 | -0.02%
84 | COc1cccc(C2CC(c3ccccc3)n3ncnc3N2)c1 (stereo not drawn) | 7.41%
85 | COc1cc(C(=O)NCc2nnc(SCC(=O)Nc3ccc4c(c3)OCO4)o2)cc(OC)c1OC | 35.2% (active)
86 | O=C1CCCC(=NNC(=O)c2cc3ccccc3cc2O)C1 | 0.08%
87 | C=CCN1C(=O)[C@@H]2Cc3c([nH]c4ccccc34)C(c3ccc(O)cc3)N2C1=S (stereo partly drawn) | -0.05%
88 | Cc1cc(N/C=C\c2nnnn2-c2ccc(F)cc2)no1 | 233% (active)
